Active and inactive are the calls of the source. No cut-off for these calls is given here.
Legend:
[1] = test system: Platelet; test: Inhibition of arachidonic acid-induced platelet aggregation in rabbit platelet rich plasma by Born's turbidimetric method; format: functional; conditions: Oryctolagus cuniculus
In short: (§1)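 Rabbit carotid blood in 3.8% sodium citrate (9:1); PRP by 500g spin for 10 min, PPP by a further 3000g spin for 10 min. PRP was preincubated in duplicate for 5 min at 37 °C with vehicle or agent (0.1, 0.2, 0.4, 0.8, 1.6 mM). Aggregation was triggered by ADP (10 μM final) or AA (1 mM), and maximal light transmission was read within 5 min, within 3 h of collection. Inhibition % = 100 × (1 − treated/control); IC50 was calculated.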

[2] = test system: Platelet; test: Inhibition of adenosine diphosphate-induced platelet aggregation in rabbit platelet rich plasma by Born's turbidimetric method; format: functional; conditions: Oryctolagus cuniculus; in short: as §1
[3] = test system: Rattus norvegicus; test: Antioxidant activity in Sprague-Dawley rat middle cerebral artery occlusion model assessed as increase in superoxide dismutase activity at 90 mg/kg, ig for 7 consecutive days; format: functional; conditions: route intragastric
In short: (§2)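 Rats pretreated orally in saline for 7 days underwent 2 h MCAO with reperfusion. At 24 h brains were removed, rinsed in cold 0.9% saline, blotted and stored at −70 °C. After protein quantification, GSH, SOD activity and MDA were measured with commercial kits; n = 12/group.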

[4] = test system: Rattus norvegicus; test: Antioxidant activity in Sprague-Dawley rat middle cerebral artery occlusion model assessed as increase in glutathione level in brain at 90 mg/kg, ig for 7 consecutive days; format: functional; conditions: route intragastric; in short: as §2
[5] = test system: Platelet; test: Inhibition of arachidonic acid-induced platelet aggregation in rabbit platelet rich plasma at 0.1 mM by Born's turbidimetric method; format: functional; conditions: Oryctolagus cuniculus; in short: as §1
[6] = test system: Platelet; test: Inhibition of adenosine diphosphate-induced platelet aggregation in rabbit platelet rich plasma at 0.1 mM by Born's turbidimetric method; format: functional; conditions: Oryctolagus cuniculus; in short: as §1
[7] = test system: Rattus norvegicus; test: Anticerebral ischemic activity in Sprague-Dawley rat middle cerebral artery occlusion model assessed as reduction in infarct size in brain at 90 mg/kg, ig for 7 consecutive days by TTC assay; format: functional; set-up: scale not given: the % may be the effect or the level left; conditions: route intragastric
In short: (§3)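 SD rats, chloral hydrate 350 mg/kg ip anaesthesia; right MCA occluded 2 h by silicone-tipped 4-0 nylon filament via ECA into ICA (>80% CBF drop by laser Doppler, 37 ± 0.5 °C), then reperfusion. Dosed in normal saline orally daily 7 days before ischemia. At 24 h, 2-mm coronal slices stained 2% TTC 30 min 37 °C; infarct area as % of whole brain; n = 6.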

[8] = test system: Rattus norvegicus; test: Anticerebral ischemic activity in Sprague-Dawley rat middle cerebral artery occlusion model assessed as reduction in neurological deficit score at 30 mg/kg, ig for 7 consecutive days by Longa's method; format: functional; set-up: scale not given: the % may be the effect or the level left; conditions: route intragastric
In short: (§4)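 SD rats were dosed orally in normal saline for 7 days before ischemia (n = 12/group). They were anesthetized ip with 350 mg/kg chloral hydrate and given MCAO with a silicone-tipped 4-0 nylon suture for 2 h, then reperfusion. Occlusion was confirmed as >80% CBF drop by laser Doppler, with core temperature held at 37 °C. Deficits were scored blinded by modified Longa's method 24 h after reperfusion.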

[9] = test system: Plasma; test: Anticoagulant activity in rabbit plasma assessed as length of activated partial thromboplastin time; format: functional, cell-free; conditions: Oryctolagus cuniculus
[10] = test system: Rattus norvegicus; test: Antioxidant activity in Sprague-Dawley rat middle cerebral artery occlusion model assessed as increase in superoxide dismutase activity at 30 mg/kg, ig for 7 consecutive days; format: functional; conditions: route intragastric; in short: as §2
[11] = test system: PC-12; test: Antioxidant activity in rat PC12 cells assessed as inhibition of hydrogen peroxide induced cytotoxicity at 10 uM treated for 2 hrs prior to H2O2 challenge measured after 1 hr by MTT assay (reference value: 52.45%); format: functional; set-up: scale not given: the % may be the effect or the level left
[12] = test system: Rattus norvegicus; test: Antioxidant activity in Sprague-Dawley rat middle cerebral artery occlusion model assessed as decrease in malondialdehyde level in brain at 90 mg/kg, ig for 7 consecutive days; format: functional; set-up: scale not given: the % may be the effect or the level left; conditions: route intragastric; in short: as §2
[13] = test system: Rattus norvegicus; test: Antithrombotic activity in Sprague-Dawley rat arteriovenous shunt model assessed as reduction of thrombus wet weight at 30 mg/kg, po qd for 5 consecutive days; format: functional; set-up: scale not given: the % may be the effect or the level left
In short: (§5)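 Male SD rats were dosed by gavage in saline daily for 5 days (n = 12/group). An A-V shunt linked the right carotid artery to the left jugular vein: a saline-filled 14 cm polyethylene tube holding 6 cm of four braided silk threads. After 15 min of flow, the threads were weighed wet, then dried 6 h at room temperature and reweighed, less the pre-experiment thread weight.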

[14] = test system: Rattus norvegicus; test: Antithrombotic activity in Sprague-Dawley rat arteriovenous shunt model assessed as reduction of thrombus dry weight at 90 mg/kg, po qd for 5 consecutive days; format: functional; set-up: scale not given: the % may be the effect or the level left; in short: as §5
[15] = test system: Rattus norvegicus; test: Anticerebral ischemic activity in Sprague-Dawley rat middle cerebral artery occlusion model assessed as reduction in infarct size in brain at 30 mg/kg, ig for 7 consecutive days by TTC assay; format: functional; set-up: scale not given: the % may be the effect or the level left; conditions: route intragastric; in short: as §3
[16] = test system: Rattus norvegicus; test: Antithrombotic activity in Sprague-Dawley rat arteriovenous shunt model assessed as reduction of thrombus dry weight at 30 mg/kg, po qd for 5 consecutive days; format: functional; set-up: scale not given: the % may be the effect or the level left; in short: as §5
[17] = test system: Platelet; test: Ratio of 3-nbutylphthalide to compound for adenosine diphosphate-induced platelet aggregation in rabbit platelet rich plasma at 0.1 mM; format: functional, Oryctolagus cuniculus
[18] = test system: Rattus norvegicus; test: Antioxidant activity in Sprague-Dawley rat middle cerebral artery occlusion model assessed as decrease in malondialdehyde level in brain at 30 mg/kg, ig for 7 consecutive days; format: functional; set-up: scale not given: the % may be the effect or the level left; conditions: route intragastric; in short: as §2
[19] = test system: Rattus norvegicus; test: Anticerebral ischemic activity in Sprague-Dawley rat middle cerebral artery occlusion model assessed as reduction of water content in brain at 30 mg/kg, ig for 7 consecutive days; format: functional, organism-based; set-up: dose 30 mg/kg
In short: (§6)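 Rats given oral saline-vehicle pretreatment for 7 days underwent 2 h suture MCAO plus reperfusion. At 24 h the animals were decapitated and brains weighed wet, then dried at 105 °C for 24 h. Water % = (wet − dry)/wet × 100; n = 6/group.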

[20] = test system: Rattus norvegicus; test: Anticerebral ischemic activity in Sprague-Dawley rat middle cerebral artery occlusion model assessed as reduction of water content in brain at 90 mg/kg, ig for 7 consecutive days; format: functional, organism-based; set-up: dose 90 mg/kg; in short: as §6
[21] = test system: Rattus norvegicus; test: Antithrombotic activity in Sprague-Dawley rat arteriovenous shunt model assessed as reduction of thrombus wet weight at 90 mg/kg, po qd for 5 consecutive days; format: functional; set-up: scale not given: the % may be the effect or the level left; in short: as §5
[22] = test system: Platelet; test: Ratio of 3-nbutylphthalide to compound for arachidonic acid-induced platelet aggregation in rabbit platelet rich plasma at 0.1 mM; format: functional, Oryctolagus cuniculus
[23] = test system: Rattus norvegicus; test: Anticerebral ischemic activity in Sprague-Dawley rat middle cerebral artery occlusion model assessed as reduction in loss of hippocampal neurons at 90 mg/kg, ig for 7 consecutive days by hematoxylin-eosin staining; format: functional, organism-based; set-up: dose 90 mg/kg
In short: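 Rats dosed ig in saline for 7 days before 2 h MCAO/reperfusion. Brain tissue sections from the ischemic side were stained with hematoxylin–eosin and examined at ×200 for hippocampal neuron loss; n = 6/group.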

[24] = test system: PC-12; test: Antioxidant activity in rat PC12 cells assessed as inhibition of hydroxyl radical-induced cytotoxicity at 10 uM treated for 2 hrs prior to H2O2/Fe+ challenge measured after 1 hr by MTT assay (reference value: 61.95%); format: functional; set-up: scale not given: the % may be the effect or the level left
[25] = test system: Platelet; test: Ratio of aspirin to compound for adenosine diphosphate-induced platelet aggregation in rabbit platelet rich plasma at 0.1 mM; format: functional, Oryctolagus cuniculus
[26] = test system: Rattus norvegicus; test: Anticerebral ischemic activity in Sprague-Dawley rat middle cerebral artery occlusion model assessed as reduction in neurological deficit score at 90 mg/kg, ig for 7 consecutive days by Longa's method; format: functional; set-up: scale not given: the % may be the effect or the level left; conditions: route intragastric; in short: as §4
[27] = test system: Platelet; test: Ratio of edaravone to compound for adenosine diphosphate-induced platelet aggregation in rabbit platelet rich plasma at 0.1 mM; format: functional, Oryctolagus cuniculus
[28] = test system: Rattus norvegicus; test: Anticerebral ischemic activity in Sprague-Dawley rat middle cerebral artery occlusion model assessed as reduction in neurological deficit score at 80 mg/kg, ig for 7 consecutive days by Longa's method; format: functional; set-up: scale not given: the % may be the effect or the level left; conditions: route intragastric; in short: as §4
[29] = test system: Rattus norvegicus; test: Antioxidant activity in Sprague-Dawley rat middle cerebral artery occlusion model assessed as increase in superoxide dismutase activity at 80 mg/kg, ig for 7 consecutive days; format: functional; conditions: route intragastric; in short: as §2
[30] = test system: Rattus norvegicus; test: Anticerebral ischemic activity in Sprague-Dawley rat middle cerebral artery occlusion model assessed as reduction of water content in brain at 80 mg/kg, ig for 7 consecutive days; format: functional, organism-based; set-up: dose 80 mg/kg; in short: as §6
[31] = test system: Rattus norvegicus; test: Anticerebral ischemic activity in Sprague-Dawley rat middle cerebral artery occlusion model assessed as reduction in infarct size in brain at 80 mg/kg, ig for 7 consecutive days by TTC assay; format: functional; set-up: scale not given: the % may be the effect or the level left; conditions: route intragastric; in short: as §3
[32] = test system: Rattus norvegicus; test: Antioxidant activity in Sprague-Dawley rat middle cerebral artery occlusion model assessed as decrease in malondialdehyde level in brain at 80 mg/kg, ig for 7 consecutive days; format: functional; set-up: scale not given: the % may be the effect or the level left; conditions: route intragastric; in short: as §2
[33] = test system: Rattus norvegicus; test: Antithrombotic activity in Sprague-Dawley rat arteriovenous shunt model assessed as reduction of thrombus dry weight at 80 mg/kg, po qd for 5 consecutive days; format: functional; set-up: scale not given: the % may be the effect or the level left; in short: as §5
[34] = test system: Rattus norvegicus; test: Antioxidant activity in Sprague-Dawley rat middle cerebral artery occlusion model assessed as increase in glutathione level in brain at 80 mg/kg, ig for 7 consecutive days; format: functional; conditions: route intragastric; in short: as §2
[35] = test system: Rattus norvegicus; test: Antithrombotic activity in Sprague-Dawley rat arteriovenous shunt model assessed as reduction of thrombus wet weight at 80 mg/kg, po qd for 5 consecutive days; format: functional; set-up: scale not given: the % may be the effect or the level left; in short: as §5

SMILES | IC50 [1] [µM] | IC50 [2] [µM] | inhibition at 100 µM [5] [%] | inhibition at 100 µM [6] [%] | Activity [9] | Activity [11] [%] | Activity [24] [%] | Activity [33] [%] | Activity [35] [%] | further results
CCCCC1SC(=O)c2ccccc21 (racemic) | 350 | > 1000 |  |  |  |  |  |  |  | 
CCCCCC1SC(=O)c2ccccc21 (racemic) | 210 | 420 | 35.2 | 15.6 | inactive | 77.23 | 86.08 |  |  | Activity [3]: 39.77%; Activity [4]: 82.67%; Activity [7]: 59.62%; Activity [8]: 25.09%; Activity [10]: 25.87%; Activity [12]: 40.9%; Activity [13]: 27.35%; Activity [14]: 43.33%; Activity [15]: 35.5%; Activity [16]: 32.85%; Ratio [17]: 1.65; Activity [18]: 23.66%; Activity [19]: inactive; Activity [20]: Active; Activity [21]: 39.7%; Ratio [22]: 2.02; Activity [23]: Active; Ratio [25]: 1.45; Activity [26]: 37.45%; Ratio [27]: 1.36
CCC1SC(=O)c2ccccc21 (racemic) | > 1000 | > 1000 |  |  |  |  |  |  |  | 
CCCCCCC1SC(=O)c2ccccc21 (racemic) | 830 | 800 |  |  |  |  |  |  |  | 
CCCCC1OC(=O)c2ccccc21 (racemic) [RAC-3-N-BUTYLPHTHALIDE] | 480 | > 1000 | 17.4 | 9.5 | inactive | 68.05 | 73.05 | 26.9 | 23.58 | Activity [28]: 31.47%; Activity [29]: 33.61%; Activity [30]: inactive; Activity [31]: 40.04%; Activity [32]: 25.73%; Activity [34]: 40.83%
CC(=O)Oc1ccccc1C(=O)O [ASPIRIN] | 150 | 880 | 37.2 | 10.8 | inactive |  |  | 34.19 | 33.45 | 

Reference: ChEMBL document CHEMBL2163221, “Discovery of a potential anti-ischemic stroke agent: 3-pentylbenzo[c]thiophen-1(3H)-one” (J Med Chem, 2012)
